Results on 43 compounds are retold here after ChEMBL document CHEMBL1926521, “Arylcyanoacrylamides as inhibitors of the Dengue and West Nile virus proteases” (Bioorg Med Chem, 2011).

SMILES strings stand for the structures. Active and inactive are the calls of the source. The rule behind the calls is not given here.

Test [1] in a line: Inhibition of Dengue virus NS2B-NS3 protease expressed in Escherichia coli BL21 lambda (DE3) using Abz-NleKRRS-3-(NO2)Y as substrate compound preincubated for 15 mins before substrate addition measured up to 15 mins by spectrofluorimetry.
The nature of test [2]: Inhibition of West Nile virus NS2B-NS3 protease expressed in Escherichia coli BL21 lambda (DE3) using Abz-GLKRGG-3-(NO2)Y compound preincubated for 15 mins before substrate addition measured up to 15 mins by spectrofluorimetry.
Test [3] addresses T1, Prothrombin (Homo sapiens, UniProt P00734). The test can be described thus: Inhibition of human thrombin using Boc-VPR-AMC as substrate compound preincubated for 15 mins before substrate addition measured up to 10 mins by spectrofluorimetry.
In test [4] the test system is Dengue virus. The test can be described thus: Inhibition of Dengue virus NS2B-NS3 protease expressed in Escherichia coli BL21 lambda (DE3) using Abz-NleKRRS-3-(NO2)Y as substrate at 50 uM preincubated for 15 mins before substrate addition measured up to 15 mins by spectrofluorimetry. The gist of the method: (§1)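 Single-concentration screen against His-tagged NS2B-NS3 protease (Ni²⁺-affinity purified from E. coli). Enzyme was 100 nM for Dengue or 150 nM for West Nile. Inhibitor at 50 µM was preincubated 15 min with enzyme, then internally quenched FRET substrate (final 50 µM) was added. Read at ex 320/em 405 nm for 15 min. Rate taken as RFU/s; % inhibition is the mean of triplicates.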

Test [5] addresses T1, Prothrombin. Nature of the test: Inhibition of human thrombin using Boc-VPR-AMC as substrate at 25 uM preincubated for 15 mins before substrate addition measured up to 10 mins by spectrofluorimetry.
A further test relates to West Nile virus. Nature of the test: Inhibition of West Nile virus NS2B-NS3 protease expressed in Escherichia coli BL21 lambda (DE3) using Abz-GLKRGG-3-(NO2)Y as substrate at 50 uM preincubated for 15 mins before substrate addition measured up to 15 mins by spectrofluorimetry. The gist of the method:
as §1

Test [6] concerns Dengue virus. Nature of the test: Binding affinity to Dengue virus NS2B-NS3 protease catalytic center assessed as quenching of Trp50 intrinsic fluorescence in presence of aprotinin.
The test system of test [7] is Dengue virus. Nature of the test: Binding affinity to Dengue virus NS2B-NS3 protease catalytic center assessed as quenching of Trp50 intrinsic fluorescence.
Test [8] in a line: Selectivity ratio of Ki for human thrombin to Ki for West Nile virus NS2B-NS3 protease.
Test [9] in a line: Selectivity ratio of Ki for human thrombin to Ki for Dengue virus NS2B-NS3 protease.

In general, Ki refers to a measure of affinity in units of concentration, obtained from inhibition or displacement. What is called inhibition is the percentage by which the read-out fell short of the control. On to `N#C/C(=C\c1ccc(N2CCOCC2)o1)C(=O)NC1CC1`, for which the Ki in test [1] is 184 µM; in test [2], over 200 µM; on Prothrombin [3], 23.4 µM. Moreover, the inhibition in the test on Dengue virus [4] stood at 10.5%; at Prothrombin [5] it was 47%; with West Nile virus, 24%.
In the case of `N#C/C(=C\c1ccc(N2CCNCC2)cc1)C(N)=O`, the inhibition in the test on Dengue virus [4] came out at 28.6%; on Prothrombin [5] it was 26.1%; in the test on West Nile virus it was 45%.
Take `N#C/C(=C\c1ccc(Br)s1)C(N)=O`: the results for the inhibition in the test on Dengue virus [4], against Prothrombin [5] and in the test with West Nile virus were 20.2%, 26.3% and 19.2%, respectively.
The like results for `CN(C)c1ccc(/C=C(\C#N)C(=O)NCc2ccccn2)cc1` were, in that order, 25.3%, “inactive” and 21.3%.
The like results for `CN(C)c1ccc(/C=C(\C#N)C(N)=O)cc1` were, in that order, 35.1%, 21.6% and 46%.
As to `N#Cc1n[nH]nc1-c1ccccc1`, the inhibition entry in the test with Dengue virus [4] and on Prothrombin [5] was “inactive” throughout. In the test on West Nile virus, this compound registered an inhibition of 11.2%.
`CC(C)c1ccc(/C=C(\C#N)C(=O)NCC2CCCO2)cc1` (configuration not stated): the inhibition constant (Ki) turned out to be 98.1 µM in [1], 101 µM in test [2] and 165 µM on Prothrombin [3]. Moreover, the result in the test with Dengue virus [6] was inactive. Moreover, the inhibition came to 28.2% with Dengue virus [4], 14.4% against Prothrombin [5] and 46.3% in the test on West Nile virus. In addition, the result with Dengue virus [7] was Active.
For the compound `N#C/C(=C\c1ccc(O)cc1)C(N)=O`, the results for the Ki (in [1]; in [2]; at Prothrombin [3]) were 35.7 µM, 44.6 µM and 102 µM, respectively. Further, the values for the Ratio Ki in test [8] and in [9] were 2.3 and 2.8, respectively. The inhibition in the test with Dengue virus [4] was 51.7%; on Prothrombin [5], 24.4%; with West Nile virus, 55%.
`N#C/C(=C\c1ccc(C(=O)N2CCCCC2)cc1)C(N)=O`: the inhibition came to 22.3% in the test on Dengue virus [4] and 24% in the test on West Nile virus. Besides, the inhibition result at Prothrombin [5] was “inactive”.
Turning to `CN(C)c1ccc(C=C(C#N)C#N)cc1`, the inhibition with Dengue virus [4] was found to be 8.7%; at Prothrombin [5], 16.3%; with West Nile virus, 8.8%.
In the case of `N#C/C(C(N)=O)=C1\CCc2ccccc21`, the inhibition in the test with Dengue virus [4] came out at 23.2%; at Prothrombin [5], 10.3%; with West Nile virus it was 24.1%.
The like results for `N#C/C(=C\c1cccc(C(=O)O)c1)C(=O)NC1CC1` were, in that order, 20.2%, 11.9% and 20.1%.
For the compound `N#C/C(=C\c1ccncc1)C(N)=O`, the inhibition entry with Dengue virus [4], at Prothrombin [5] and in the test with West Nile virus was “inactive” each time.
For the compound `COc1cc(/C=C(\C#N)C(N)=O)ccc1O`, the inhibition in the test on Dengue virus [4] was 43.2%; against Prothrombin [5], 17.4%; in the test on West Nile virus it was 42.9%.
With `C/C(=C(/C#N)C(N)=O)c1ccccc1`, in the test with Dengue virus [4], the inhibition result is “inactive”. In addition, the inhibition turned out to be 7.3% against Prothrombin [5] and 13.7% in the test on West Nile virus.
In the case of `CN(C)c1ccc(/C=C(\C#N)C(N)=S)cc1`, the inhibition entry with Dengue virus [4] and in the test with West Nile virus was “inactive” each time. Moreover, the inhibition on Prothrombin [5] stood at 13.7%.
For `N#C/C(=C\c1ccc(C(=O)O)cc1)C(=O)NC1CC1`, the inhibition in the test on Dengue virus [4] was 20%; on Prothrombin [5], 15.9%; in the test with West Nile virus it was 31%.
For `CC(=C\c1ccccc1)/C=C(\C#N)C(=O)NCC1CCCO1` (configuration not stated), the inhibition in the test on Dengue virus [4] was determined as 36.8%; against Prothrombin [5], 28.7%; in the test with West Nile virus, 30.1%.
The like results for `N#C/C(=C\c1ccc(O)cc1)C(=O)N1CCOCC1` were, in that order, 32.2%, 18% and 49.9%.
The like results for `CC(=O)Oc1ccc(/C=C(\C#N)C(N)=O)cc1` were, in that order, 43.1%, 24.4% and 28.8%.
As for `COc1ccc(/C=C(\C#N)C(=O)N[C@@H](CO)C(=O)NC2CC2)cc1`, the inhibition came to 23% with Dengue virus [4], 23.3% on Prothrombin [5] and 31.7% in the test on West Nile virus.
Turning to `CCN(CC)C(=O)/C(C#N)=C/c1cc(O)c(O)c([N+](=O)[O-])c1`, the inhibition in the test with Dengue virus [4] was determined as 21%; against Prothrombin [5] it was 21.9%; in the test with West Nile virus, 32.4%.
The like results for `CN(C)c1ccc(/C=C/C=C(\C#N)C(=O)NC2CC2)cc1` were, in that order, 10.3%, 16.2% and 17.1%.
The like results for `N#C/C(=C\c1cccc(O)c1)C(N)=O` were, in that order, 15.7%, 9.8% and 18.1%.
The like results for `CN(C)c1ccc(CC(C#N)C(N)=O)cc1` (configuration not stated) were, in that order, 7.1%, “inactive” and 16.2%.
With `CN1CCN(c2ccc(/C=C(\C#N)C(=O)NC3CC3)cc2)CC1`, the inhibition was 37.4% with Dengue virus [4], 21.8% against Prothrombin [5] and 47.8% with West Nile virus.
Regarding `N#C/C(=C\c1cccc(C(=O)NC2CC2)c1)C(=O)NC1CC1`, the results for the inhibition in the test on Dengue virus [4], at Prothrombin [5] and with West Nile virus were 10.8%, 8% and 19.1%, respectively.
Regarding `N#C/C(=C\c1cccc(N2CCOCC2)c1)C(=O)NC1CC1`, the inhibition in the test with Dengue virus [4] is 18.5%; at Prothrombin [5] it was 9.7%; in the test with West Nile virus it was 20.5%.
With `N#C/C(=C\c1ccc(C(=O)N2CCOCC2)cc1)C(=O)NC1CC1`, the inhibition in the test on Dengue virus [4] turned out to be 22.9%; against Prothrombin [5], 9%; in the test on West Nile virus, 23%.
The like results for `N#C/C(=C\c1ccc(C#N)cc1)C(N)=O` were, in that order, 13.3%, 10.6% and 20%.
The like results for `N#C/C(=C\c1ccc(N2CCCCC2)cc1)C(N)=O` were, in that order, 14%, 20% and 24.2%.
The like results for `N#C/C(=C\c1ccc(Br)cc1)C(N)=O` were, in that order, 11.6%, 13.6% and 15.9%.
As to `N#CC(Cc1ccc(N2CCOCC2)cc1)C(N)=O` (configuration not stated), the inhibition entry with Dengue virus [4] and on Prothrombin [5] was “inactive” in each case. Besides, in the test on West Nile virus, the inhibition came to 7.9%.
For `N#C/C(=C\c1ccc(C(=O)O)cc1)C(N)=O`, the inhibition in the test with Dengue virus [4] turned out to be 17.1%; against Prothrombin [5], 13.2%; in the test on West Nile virus, 23.8%.
For `N#C/C(=C\c1ccc(Br)cc1)C(=O)NC1CC1`, the inhibition with Dengue virus [4] was 10.9%; in the test with West Nile virus it was 22.6%. In addition, the inhibition result at Prothrombin [5] is “inactive”.
As for `CN(C)c1ccc(/C=C(\C#N)C(=O)NCC2CCCO2)cc1` (configuration not stated), the inhibition stood at 23.3% in the test with Dengue virus [4], 19.8% on Prothrombin [5] and 28.1% in the test on West Nile virus.
`COc1ccc(/C=C(\C#N)C(N)=O)cc1`: the inhibition in the test on Dengue virus [4] amounted to 19.7%; at Prothrombin [5] it was 16.7%; in the test on West Nile virus it was 23.4%.
The like results for `N#C/C(=C\c1ccc(N2CCOCC2)cc1)C(N)=O` were, in that order, 28.2%, 19.2% and 35.3%.
For `COc1cc(CC(C#N)C(N)=O)cc(OC)c1OC` (configuration not stated), the inhibition result in the test on Dengue virus [4], at Prothrombin [5] and with West Nile virus was “inactive” throughout.
In the case of `N#C/C(=C\c1ccc(N2CCCC2)cc1)C(N)=O`, the inhibition was determined as 24.3% in the test on Dengue virus [4], 17.7% against Prothrombin [5] and 24.6% in the test with West Nile virus.
The like results for `CN(C)c1ccc(/C=C(\C#N)C(=O)N2CCOCC2)cc1` were, in that order, 43.3%, 25.1% and 38.1%.
`N#C/C(=C\c1ccc(Cl)s1)C(N)=O`: the inhibition with Dengue virus [4] stood at 22%; against Prothrombin [5], 27.9%; in the test on West Nile virus it was 23.8%.
The like results for `C/C(=C(/C#N)C(N)=O)c1ccc(O)cc1` were, in that order, 16.8%, “inactive” and 21.9%.
